T cell HTS: modulates CD8 T cell binding to vesicles | 2C CD8+ T cell-vesicle binding, flow cytometry; stronger effect = lower value | response (vesicle binding), % at 7 µM | 0.068% of 330,000 active | AID 2052;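 active = response, share of CD8 T cells binding vesicles, and their 90th percentile fluorescence all below set limits, cut at about 80% in these data, passing the limit was not always enough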;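 note: values below 100% mean blocked vesicle binding to the CD8+ T cells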
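incubation = binding step 1.5 h, 37 °C, antibody labelling 20 min, ice | test system = 2C mouse CD8+ T cells | read-out basis = percent CD8+ FL2 mean versus row control | controls = Peptide-free naked vesicles (low) and QL9 vesicles with 0.7% DMSO vehicle (high) | detection = flow cytometry of vesicle-bound cells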
Yeast superoxide: lowers age-related superoxide in aged yeast cells; S. cerevisiae aged cells, superoxide DHE fluorescence; stronger effect = lower value; superoxide response (% of plate mean), % at 10 µM; 0.18% of 330,000 active;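 active = superoxide response under a set limit, about three screen SD below normal, cut at about 65% in these data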;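 note: yeast aged for seven days with compound at 30 °C before DHE staining; 100% = average MFI of all compound-treated wells on the plate with controls excluded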
proKLK7 act: activates the human kallikrein-7 zymogen; P49862; activation, % at 7 µM; AID 652039; 0.9% of 370,000 active; purified proKLK7, EDANS-DABCYL substrate fluorescence; 100% is mature enzyme control, 0% vehicle;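 active = activation above the mean of all tested compounds plus 3 SD, computed per campaign excluding outliers beyond control limits, cut at about 13% in these data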
Target sequence (P49862 whole entry, looked up): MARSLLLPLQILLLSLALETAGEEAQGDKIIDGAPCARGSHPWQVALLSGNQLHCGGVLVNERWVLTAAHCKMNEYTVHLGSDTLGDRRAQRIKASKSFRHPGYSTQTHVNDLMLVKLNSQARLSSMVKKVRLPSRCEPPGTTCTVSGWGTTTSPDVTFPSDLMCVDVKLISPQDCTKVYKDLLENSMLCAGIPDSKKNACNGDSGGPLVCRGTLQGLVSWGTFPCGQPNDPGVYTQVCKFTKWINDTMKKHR
V-ATPase pHluor: alters yeast V-ATPase proton transport | S. cerevisiae, pHLuorin cytosolic pH fluorescence | response, % at 10 µM | 0.37% of 350,000 active; in the data active = response mostly above about 7.3%, no sharp cut-off; inactive = mostly below about 5.4%; note: actives read high
MIN6 prolif-1: induces beta-cell replication in MIN6 cells | MIN6 cells proliferation, ATPlite luminescence, 48 h; cells starved in 0.2% serum; 100% = growth in 10% serum | proliferation, % at 10 µM | 0.29% of 330,000 active;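 active = compounds whose signal lies at least 3.5 SD above the mean of all wells on their plate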;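 note: 0% = DMSO-treated cells in low-serum medium and 100% = 10% serum control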
Rce1 inhib: yeast Ras-converting enzyme inhibition | yeast membranes, quenched prenylated peptide cleavage fluorescence | 0.27% of 290,000 active | AID 2563 | calls only;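 active = fall in fluorescence gain of 50% or more versus controls, with final raw signal at or below 3038400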;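 note: plate controls were neutral control wells for no effect and wells lacking membranes for full effect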
MIN6 prolif-2: confirmation of inducers of beta-cell replication in MIN6 cells | shares compounds with MIN6 prolif-1 | MIN6 beta-cell proliferation, ATPlite luminescence, 48 h; cells kept in 0.2% serum; scaled between 0.2% and 10% serum | proliferation increase, % at 50 µM | 920 tested, under 10 active;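 active = proliferation increase above 40% at any of the four tested concentrations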
Active calls of the source: *; i = inactive; / = no result given. Rows were chosen to be rich in hits. Some 1.9% of all compounds tested hit in one or more screens of this group.

SMILES	T cell HTS	Yeast superoxide	proKLK7 act	V-ATPase pHluor	MIN6 prolif-1	Rce1 inhib	MIN6 prolif-2
COc1cccc([C@@H]2NC(=O)C/C=C/[C@H](C)[C@H](c3cccc(OC)c3)NC(=O)C/C=C/[C@@H]2C)c1	/	/	-1	/	/	/	/
C=CCOn1c(=O)c(-c2ccc(Cl)cc2)[n+]([O-])c2ccccc21	/	/	1	-2	0	i	/
CCC(=O)N1CCc2cc(OC)c(OC)cc2C1COc1ccc(F)cc1 (configuration not stated)	275	94	0	-3	9.3*	i	-1
CN(CC(=O)Nc1c(Cl)cccc1Cl)C(=O)c1ccccc1-c1nc2ccccc2s1	386	96	0	2	13*	i	-6
CC(=O)Nc1cncc(-c2cccc(C(=O)NC3CC3)c2)n1	/	/	0	/	/	/	/
NS(=O)(=O)c1ccc(CNC(=O)c2cc(=O)[nH]c3ccccc23)cc1	215	95	1	-1	6.5*	/	0
COc1ccc(N(C(=O)c2cnccn2)C(C(=O)NC2CCCCC2)c2cc(OC)c(OC)c(OC)c2)cc1 (configuration not stated)	198	96	1	-2	0	i	/
CC(=O)c1cccc(NC(=O)CSc2nc(C3CC3)nc3ccccc23)c1	200	95	0	-1	0.0*	/	-4
COc1ccc(C2=Nn3c(nnc3-c3ccncc3)SC2)cc1OC	71	104	0	-1	8.6*	i	6
CCOc1ccc(C(=O)Nc2ccc3c(c2)OCO3)cc1OCC	905	118	1	0	5.5*	i	3
COC(=O)C[C@H]1CC[C@@H]2[C@H](COc3ccc(NS(C)(=O)=O)cc3C(=O)N2C)O1	/	/	1	/	/	/	/
COCCCN1C(=O)[C@H](CC(=O)N2CCOCC2)[C@]2(C(=O)OC)CCCCC=C12	/	/	0	/	/	/	/
CCOC(=O)c1[nH]c2ccc(OC)cc2c1NS(=O)(=O)c1ccc(Cl)s1	227	90	0	0	5.3*	i	-6
CCOC(=O)C1(CC)NC(c2cccc(F)c2)C2C(=O)N(CC)C(=O)C21 (configuration not stated)	257	84	0	2	7.2*	i	4
COc1ccc(Cn2c(C3CC3)nc3ccc(NC(=O)c4ccco4)cc3c2=O)cc1	128	104	1	0	5.5*	i	-5
Cc1ccccc1NC(=O)CSc1nnc(C)c2ccccc12	561	101	0	2	5.8*	/	4
COc1ccc(CNC/C=C/c2ccccc2)cc1	287	97	0	1	7.6*	i	-6
O=c1ccn(-c2cccc(C(F)(F)F)c2)nc1-c1ccn(-c2ccccc2F)n1	214	105	0	2	9.4*	i	-6
Cc1ccc(-c2nnc(N(C)C(=O)c3cccnc3)s2)cn1	224	107	3	4	-2	i	/
COC(=O)C1(C(=O)OC)CCCCN(S(=O)(=O)c2ccc(C)cc2)CCC1	/	/	0	/	/	/	/
Cc1c(NC(=O)C(C)OC(=O)CC2CC3CCC2C3)c(=O)n(-c2ccccc2)n1C (configuration not stated)	169	96	0	0	9.1*	i	-2
CC(=O)c1cc(-c2cccc(C#N)c2)c(=O)n2c1CCC2	/	/	0	/	/	/	/
CCC(=O)Nc1ccc2c(c1)C(=O)N(C)[C@@H]1CC[C@@H](CC(=O)NCCN3CCCCC3)O[C@H]1CO2	/	/	0	/	/	/	/
O=C(CC1CCCC1)N1CC[C@H]2[C@H](CCCN2Cc2ccccc2)C1	/	/	0	/	/	/	/
Cc1ccc(C(=O)N/C(=C\c2cccs2)C(=O)NCCCn2ccnc2)cc1	406	121	-1	6	0	i	/
C(=C\c1ccccc1)/CSc1nnc(Cc2cccs2)n1-c1ccccc1	/	/	1	/	/	/	/
Cc1ccc2nc(-c3ccc(O)c(O)c3)cn2c1	228	95	-3	-1	-5	i	/
CC(=O)Nc1cccc(NC(=O)CSc2nc(C3CC3)nc3ccccc23)c1	145	124	0	4	-6	i	/
Cc1cccc(-c2n[nH]c(=S)n2Cc2ccccc2)c1	127	85	-1	-6	6.3*	i	-4
c1csc(Cc2nn3c(-c4ccncc4)nnc3s2)c1	423	98	0	1	7.3*	i	4

Screens (PubChem BioAssay)
